Data published in PMC4980077 (The FEBS journal, 2016).

What was measured:
PKA-Cα = assay: 32P phosphorylation; format: biochemical; details: PKA-Cα 20 nM, pH 7.5; n = 3
Procedure, shortened: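 Substrate was His-tagged human smAKAP (wild type, or S66D with PKA-Cα) at 10 μM. It was incubated with 20 nM recombinant kinase in 50 mM MOPS pH 7.5 containing 10 mM MgCl2, 200 μM ATP and [32P]ATP. Aliquots were quenched in 30% acetic acid at 0, 5, 10 and 15 min. Results are means ± SD of 3 independent experiments.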

PKA-RIβ = assay: Confocal colocalization with PKA-RIβ-mKO2 in HeLa cells; format: cell-based; details: for localization of PKA-RIβ on co-transfection: phosphomimetic mutant + PKA-RIβ-mKO2
Procedure, shortened: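 HeLa cells co-expressed GFP-tagged smAKAP (wild type, S66E or S66D) with mKO2-tagged PKA-RIα or RIβ. Cells were washed in ice-cold PBS, fixed in ice-cold 4% formaldehyde in PBS, washed twice and imaged by confocal microscopy through a 63× oil objective. Stimulated cells received calyculin A plus 8-CPT-cAMP and were imaged live.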

PKA-RIα = assay: Confocal colocalization with PKA-RIα in HeLa cells; format: cell-based; details: phosphomimetic mutant + PKA-RIα-mKO2

phosphorylation by PKA (PKA-Cα)	Molecule	localization of PKA-RIβ on co-transfection (PKA-RIβ)	localization of PKA-RIα on co-transfection (PKA-RIα)	colocalization with PKA-RIβ-mKO2 (PKA-RIβ; transfected, confocal, unstimulated)
no detectable levels of phosphorylation	smAKAP-S66D: recombinant smAKAP with Ser66 mutated to an aspartic acid (protein, UniProt Q9BSF0 2-95, looked up, variant S66D) Small membrane A-kinase …: GCMKSKQTFPFPTIYEGEKQHESEEPFMPEERCLPRMASPVNVKEEVKEPPGTNTVILEYAHRLDQDILCDALQQWACNNIKYHDIPYIESEGP	–	–	–
–	smAKAP-S66D-GFP: phosphomimetic mutant GFP fusion (protein, UniProt Q9BSF0 2-95, looked up, variant S66D, GFP fusion) Small membrane A-kinase …: GCMKSKQTFPFPTIYEGEKQHESEEPFMPEERCLPRMASPVNVKEEVKEPPGTNTVILEYAHRLDQDILCDALQQWACNNIKYHDIPYIESEGP	predominantly resided in the cytoplasm	predominantly resided in the cytoplasm	–
–	smAKAP-S66E-GFP: phosphomimetic mutant GFP fusion (protein, UniProt Q9BSF0 2-95, looked up, variant S66E, GFP fusion) Small membrane A-kinase …: GCMKSKQTFPFPTIYEGEKQHESEEPFMPEERCLPRMASPVNVKEEVKEPPGTNTVILEYAHRLEQDILCDALQQWACNNIKYHDIPYIESEGP	predominantly resided in the cytoplasm	predominantly resided in the cytoplasm	no colocalization occurs
